The text below walks through data of paper PMC4691888 (Genes & Development, 2015).

Changes are numbered by the printed parent chain. No end group written: not given here. Me2 = α-N-dimethylated N-terminal residue

The target of series [1] is T1, human NRMT1 (Homo sapiens, UniProt Q9BV86).
T1 sequence (Q9BV86 1-223): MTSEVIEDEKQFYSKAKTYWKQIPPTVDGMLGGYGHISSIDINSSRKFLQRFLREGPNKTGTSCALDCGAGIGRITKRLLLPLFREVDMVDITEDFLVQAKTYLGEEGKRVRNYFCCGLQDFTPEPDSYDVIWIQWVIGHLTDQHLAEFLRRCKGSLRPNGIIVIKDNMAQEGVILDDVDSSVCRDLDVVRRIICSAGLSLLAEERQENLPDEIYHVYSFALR
In words: MALDI-TOF MS-based methylation assay of native and mutant CENP-A. In kind it is biochemical. As to conditions: 5 h incubation, CENP-A (1-9) peptides. Summed up: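 Recombinant His-tagged human NRMT1, expressed in E. coli and purified, incubated 5 h with native or mutant CENP-A peptides. Methylated products detected by MALDI-TOF mass spectrometry. Abundance of each methylation state scored semi-quantitatively (full or half abundance levels); products not detected are recorded as ND.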

Series [2] concerns the target T1, human NRMT1. In words: Thermofluor shift assay. Format: binding. As to conditions: CENP-A (1-9) peptides, 360 μM; 1 mg/mL NRMT1, 180 μM SAH, pH 8.0. For orientation: DSF heats the sample and reads unfolding from a dye or from intrinsic fluorescence.
In series [3] the target is T1, human NRMT1. In words: Histone peptide methylation profiling by NRMT1. In kind it is biochemical. The settings on record: nine-residue N-terminal histone peptides; MALDI-TOF MS. Summed up: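 Wild-type human NRMT1, produced recombinantly in E. coli and purified as a His-tagged protein, incubated with native or mutant peptide substrates for 5 h. Methylated products detected by MALDI-TOF MS and scored semi-quantitatively by relative abundance of each methylation state (full or half abundance), with not-detected products recorded as ND.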

The target of series [4] is T1, human NRMT1. The settings on record: ref Okada et al. 2007; Tooley et al. 2010; Bailey et al. 2013; cited from earlier work.
Another series deals with human NRMT1 (human) (UniProt Q9BV86). In words: thermofluor shift assay.
Another series concerns the target T2, human NRMT1 D180N (human, UniProt Q9BV86 1-223, D180N).
T2 sequence: T1 sequence (Q9BV86 1-223) with D180N
The series can be described thus: cell-based or functional assay.

Series [5] has as its target T3, human NRMT1 (human, UniProt Q9BV86 1-223).
T3 sequence (looked up): T1 sequence (Q9BV86 1-223)
The series can be described thus: ITC. (In ITC the heat of successive injections is recorded.)

In series [6] the target is T3, human NRMT1. In words: thermofluor shift assay.

As for (G1A)PRRRSRKP, the “methylation capacity / state preference, in words” value on human NRMT1 [1] is listed as “full state”. Further, the “Tm increase (stabilization) compared with NRMT1-SAH binary complex” value at human NRMT1 [2] was found to be 1.5 °C.
The matching figures for (G1P)PRRRSRKP: “full state” and 5.5 °C.
In the same order, the values of (G1S)PRRRSRKP are “α-N-monomethylation being the major product form” and 3 °C.
As to PPKTSGKAA [DmH2B (fruit fly)], the “methylation by NRMT1, in words” value at human NRMT1 [3] is given as “dimethylation”.
Consider “myosin light chain 3: reported NRMT1 substrate protein”, for which, in the series with human NRMT1 [4], the “reported NRMT1 substrate, in words” value is “reported NRMT1 substrates”.
On to α-N-monomethylated CENP-A peptide, for which the Tm of the NRMT1–CENP-A complex with human NRMT1 (human) came out at 49 °C.
The same measure, in the same setting: the result for α-N-trimethylated CENP-A peptide reads 50 °C.

B1: CENP-B: reported NRMT1 substrate protein (protein, UniProt P07199 2-599, looked up)
Major centromere autoantigen B: GPKRRQLTFREKSRIIQEVEENPDLRKGEIARRFNIPPSTLSTILKNKRAILASERKYGVASTCRKTNKLSPYDKLEGLLIAWFQQIRAAGLPVKGIILKEKALRIAEELGMDDFTASNGWLDRFRRRHGVVSCSGVARARARNAAPRTPAAPASPAAVPSEGSGGSTTGWRAREEQPPSVAEGYASQDVFSATETSLWYDFLPDQAAGLCGGDGRPRQATQRLSVLLCANADGSEKLPPLVAGKSAKPRAGQAGLPCDYTANSKGGVTTQALAKYLKALDTRMAAESRRVLLLAGRLAAQSLDTSGLRHVQLAFFPPGTVHPLERGVVQQVKGHYRQAMLLKAMAALEGQDPSGLQLGLTEALHFVAAAWQAVEPSDIAACFREAGFGGGPNATITTSLKSEGEEEEEEEEEEEEEEGEGEEEEEEGEEEEEEGGEGEELGEEEEVEEEGDVDSDEEEEEDEESSSEGLEAEDWAQGVVEAGGSFGAYGAQEEAQCPTLHFLEGGEDSDSDSEEEDDEEEDDEDEDDDDDEEDGDEVPVPSFGEAMAYFAMVKRYLTSFPIDDRVQSHILHLEHDLVHVTRKNHARQAGVRGLGHQS
Take B1: in the series with human NRMT1 [4], the “reported NRMT1 substrate, in words” value is “reported NRMT1 substrates”.

B2: CENP-A (1–9) peptide, unmodified (peptide)
peptide: GPRRRSRKP
B2: in the series with human NRMT1 D180N, the “in vitro methylation assay of CENP-A, drop of activity against wild-type enzyme” value is about 4 fold.

B3: regulator of chromosome condensation 1 (RCC1): reported NRMT1 substrate protein (protein, UniProt P18754 2-421, looked up)
Regulator of chromosome …: SPKRIAKRRSPPADAIPKSKKVKVSHRSHSTEPGLVLTLGQGDVGQLGLGENVMERKKPALVSIPEDVVQAEAGGMHTVCLSKSGQVYSFGCNDEGALGRDTSVEGSEMVPGKVELQEKVVQVSAGDSHTAALTDDGRVFLWGSFRDNNGVIGLLEPMKKSMVPVQVQLDVPVVKVASGNDHLVMLTADGDLYTLGCGEQGQLGRVPELFANRGGRQGLERLLVPKCVMLKSRGSRGHVRFQDAFCGAYFTFAISHEGHVYGFGLSNYHQLGTPGTESCFIPQNLTSFKNSTKSWVGFSGGQHHTVCMDSEGKAYSLGRAEYGRLGLGEGAEEKSIPTLISRLPAVSSVACGASVGYAVTKDGRVFAWGMGTNYQLGTGQDEDAWSPVEMMGKQLENRVVLSVSSGGQHTVLLVKDKEQS
For B3, in the series with human NRMT1 [4], the “reported NRMT1 substrate, in words” value is recorded as “reported NRMT1 substrates”.

B4: kelch-like protein 31: reported NRMT1 substrate protein (protein, UniProt Q9H511 2-634, looked up)
Kelch-like protein 31: APKKKIVKKNKGDINEMTIIVEDSPLNKLNALNGLLEGGNGLSCISSELTDASYGPNLLEGLSKMRQENFLCDLVIGTKTKSFDVHKSVMASCSEYFYNILKKDPSIQRVDLNDISPLGLATVIAYAYTGKLTLSLYTIGSIISAAVYLQIHTLVKMCSDFLIREMSVENCMYVVNIAETYSLKNAKAAAQKFIRDNFLEFAESDQFMKLTFEQINELLIDDDLQLPSEIVAFQIAMKWLEFDQKRVKYAADLLSNIRFGTISAQDLVNYVQSVPRMMQDADCHRLLVDAMNYHLLPYHQNTLQSRRTRIRGGCRVLVTVGGRPGLTEKSLSRDILYRDPENGWSKLTEMPAKSFNQCVAVMDGFLYVAGGEDQNDARNQAKHAVSNFCRYDPRFNTWIHLASMNQKRTHFSLSVFNGLVYAAGGRNAEGSLASLECYVPSTNQWQPKTPLEVARCCHASAVADGRVLVTGGYIANAYSRSVCAYDPASDSWQELPNLSTPRGWHCAVTLSDRVYVMGGSQLGPRGERVDVLTVECYSPATGQWSYAAPLQVGVSTAGVSALHGRAYLVGGWNEGEKKYKKCIQCFSPELNEWTEDDELPEATVGVSCCTLSMPNNVTRESRASSVSSVPVSI
With B4, the “reported NRMT1 substrate, in words” value in the series with human NRMT1 [4] is on record as “reported NRMT1 substrates”.

B5: myosin light chain 2: reported NRMT1 substrate protein (protein, UniProt P10916 2-166, looked up)
Myosin regulatory light chain …: APKKAKKRAGGANSNVFSMFEQTQIQEFKEAFTIMDQNRDGFIDKNDLRDTFAALGRVNVKNEEIDEMIKEAPGPINFTVFLTMFGEKLKGADPEETILNAFKVFDPEGKGVLKADYVREMLTTQAERFSKEEVDQMFAAFPPDVTGNLDYKNLVHIITHGEEKD
As for B5, in the series with human NRMT1 [4], the “reported NRMT1 substrate, in words” value is reported as “reported NRMT1 substrates”.

B6: retinoblastoma protein: reported NRMT1 substrate protein (protein, UniProt P06400 2-928, looked up)
Retinoblastoma-associated …: PPKTPRKTAATAAAAAAEPPAPPPPPPPEEDPEQDSGPEDLPLVRLEFEETEEPDFTALCQKLKIPDHVRERAWLTWEKVSSVDGVLGGYIQKKKELWGICIFIAAVDLDEMSFTFTELQKNIEISVHKFFNLLKEIDTSTKVDNAMSRLLKKYDVLFALFSKLERTCELIYLTQPSSSISTEINSALVLKVSWITFLLAKGEVLQMEDDLVISFQLMLCVLDYFIKLSPPMLLKEPYKTAVIPINGSPRTPRRGQNRSARIAKQLENDTRIIEVLCKEHECNIDEVKNVYFKNFIPFMNSLGLVTSNGLPEVENLSKRYEEIYLKNKDLDARLFLDHDKTLQTDSIDSFETQRTPRKSNLDEEVNVIPPHTPVRTVMNTIQQLMMILNSASDQPSENLISYFNNCTVNPKESILKRVKDIGYIFKEKFAKAVGQGCVEIGSQRYKLGVRLYYRVMESMLKSEEERLSIQNFSKLLNDNIFHMSLLACALEVVMATYSRSTSQNLDSGTDLSFPWILNVLNLKAFDFYKVIESFIKAEGNLTREMIKHLERCEHRIMESLAWLSDSPLFDLIKQSKDREGPTDHLESACPLNLPLQNNHTAADMYLSPVRSPKKKGSTTRVNSTANAETQATSAFQTQKPLKSTSLSLFYKKVYRLAYLRLNTLCERLLSEHPELEHIIWTLFQHTLQNEYELMRDRHLDQIMMCSMYGICKVKNIDLKFKIIVTAYKDLPHAVQETFKRVLIKEEEYDSIIVFYNSVFMQRLKTNILQYASTRPPTLSPIPHIPRSPYKFPSSPLRIPGGNIYISPLKSPYKISEGLPTPTKMTPRSRILVSIGESFGTSEKFQKINQMVCNSDRVLKRSAEGSNPPKPLKKLRFDIEGSDEADGSKHLPGESKFQQKLAEMTSTRTRMQKQKMNDSMDTSNKEEK
As for B6, in the series with human NRMT1 [4], the “reported NRMT1 substrate, in words” value was “reported NRMT1 substrates”.

B7: α-N-dimethylated CENP-A (1–9) peptide (peptide)
peptide: Me2-GPRRRSRKP
As to B7, in the series with human NRMT1 [5], binding was characterised by a dissociation constant (Kd) of 390 nM and the dH was -11.8 kcal/mol. In the series with human NRMT1 [6], the “Tm of the NRMT1–CENP-A complex” value came out at 52.5 °C.
